KCNQ1 pot = potentiators or activators of human KCNQ1 potassium channel; 0.35% of 310,000 active; B-score at 10 µM; CHO-K1 KCNQ1, thallium flux FluxOR fluorescence; active compounds read high; P51787;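 active = fluorescence ratio B-score, a plate-corrected score, at least three library SD, with initial intensity B-score within 5 SD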
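Material: CHO-K1 cells stably expressing KCNQ1. Medium: assay buffer for compound exposure, DMSO matched across wells. Reagent: K+/Tl+ depolarizing stimulus. Compound dosing: single-concentration screen. Times: 37 °C overnight plating, 90-min dark dye load, 20-min compound pretreatment. Technique: FluxOR Tl+ flux fluorescence.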
hERG rescue = hERG (human) protection from proarrhythmic block | activation (rescue from dofetilide block), less the hit threshold, % at 10 µM | 0.51% of 310,000 active | CHO-hERG, FluxOR thallium flux, dofetilide IC70 present | Q12809;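 active = activation above the mean of controls blocked by dofetilide plus 5 SD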;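 also: thallium influx through hERG after potassium depolarization seen as dye fluorescence rise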
Target sequence (Q12809 whole entry, looked up): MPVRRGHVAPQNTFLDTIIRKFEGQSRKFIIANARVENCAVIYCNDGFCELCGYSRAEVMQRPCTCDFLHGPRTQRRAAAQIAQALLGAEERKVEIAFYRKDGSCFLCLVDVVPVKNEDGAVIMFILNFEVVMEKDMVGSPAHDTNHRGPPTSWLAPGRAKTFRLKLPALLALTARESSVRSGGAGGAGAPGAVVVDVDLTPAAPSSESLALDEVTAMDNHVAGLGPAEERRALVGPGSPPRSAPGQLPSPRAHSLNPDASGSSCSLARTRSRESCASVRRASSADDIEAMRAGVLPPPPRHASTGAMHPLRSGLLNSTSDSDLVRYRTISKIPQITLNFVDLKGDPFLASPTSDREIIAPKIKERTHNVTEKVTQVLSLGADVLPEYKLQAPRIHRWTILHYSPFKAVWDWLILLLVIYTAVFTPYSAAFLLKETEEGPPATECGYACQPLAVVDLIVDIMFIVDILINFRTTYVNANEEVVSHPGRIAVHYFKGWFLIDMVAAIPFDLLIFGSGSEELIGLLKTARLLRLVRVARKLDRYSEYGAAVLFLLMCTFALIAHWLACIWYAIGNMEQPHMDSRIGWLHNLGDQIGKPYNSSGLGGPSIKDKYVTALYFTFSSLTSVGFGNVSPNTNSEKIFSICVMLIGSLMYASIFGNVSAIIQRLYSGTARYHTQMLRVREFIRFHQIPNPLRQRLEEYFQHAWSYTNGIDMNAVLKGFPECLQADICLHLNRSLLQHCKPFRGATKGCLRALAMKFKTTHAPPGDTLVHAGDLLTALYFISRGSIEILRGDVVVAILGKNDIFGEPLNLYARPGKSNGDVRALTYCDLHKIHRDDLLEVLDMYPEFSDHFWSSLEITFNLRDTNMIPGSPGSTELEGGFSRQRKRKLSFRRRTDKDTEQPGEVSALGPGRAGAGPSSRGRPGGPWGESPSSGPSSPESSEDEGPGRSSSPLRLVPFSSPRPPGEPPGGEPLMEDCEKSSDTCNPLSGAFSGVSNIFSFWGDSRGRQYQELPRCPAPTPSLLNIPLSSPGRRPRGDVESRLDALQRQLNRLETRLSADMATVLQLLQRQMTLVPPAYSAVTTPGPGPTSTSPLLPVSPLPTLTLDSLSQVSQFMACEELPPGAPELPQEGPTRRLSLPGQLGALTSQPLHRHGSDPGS
KCNK3 inh = human KCNK3 channel inhibition, primary screen; O14649; 0.84% of 340,000 active; B-score at 10 µM; AID 602410; CHO-KCNK3 thallium flux, FluxOR fluorescence; active compounds read low;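 active = B-score under library mean minus 4 SD, starting fluorescence ratio at most library mean plus 5 SD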;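 also: more negative B-score means stronger inhibition of thallium flux through KCNK3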
KCNQ1 block = human KCNQ1 channel inhibition; CHO-K1 KCNQ1, FluxOR thallium flux fluorescence; active compounds read high; B-score at 10 µM; 1.3% of 310,000 active; AID 2642;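 active = compounds whose thallium flux B-score, printed positive for inhibition, exceeds three library SD while starting fluorescence stays within three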;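 also: channel opened by potassium depolarization with thallium stimulus after 20 min compound exposure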
KCNK9 inh = blocks the human KCNK9 two-pore domain potassium channel. 1.2% of 310,000 active. AID 488922. Q9NPC2. B-score at 10 µM. HEK293 KCNK9, FluxOR thallium flux fluorescence; active compounds read low;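 active = ratio B-score over 3 SD below the library mean, with starting fluorescence within 5 SD of its mean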;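 also: negative B-score means less thallium flux so channel inhibition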
Numbers without * were called inactive; i = inactive; nt = no result given. Compounds with a hit are over-represented: about 3.1% of the library has one in this group of screens.

SMILES | KCNQ1 pot | hERG rescue | KCNK3 inh | KCNQ1 block | KCNK9 inh
COc1ccccc1-c1ccc(SCc2ccc([N+](=O)[O-])cc2)nn1 | i | -14 | i | i | i
OC(COc1ccccc1)CN1CCC(Cc2ccccc2)CC1 (configuration not stated) | i | -6 | i | i | i
COCCC1CCCCN1C(=O)c1cc(COc2cccc(C(C)=O)c2)on1 (configuration not stated) | i | -15 | i | i | i
O=C(NCc1cccnc1)c1ccc(NS(=O)(=O)c2cccc([N+](=O)[O-])c2)cc1 | nt | nt | i | nt | nt
O=C(c1ccco1)N1CCN(C(=O)N2c3ccccc3Sc3ccccc32)CC1 | i | -11 | i | i | i
COc1ccc(-c2cc(C(F)(F)F)nc(S(C)(=O)=O)n2)cc1 | i | -11 | i | 6* | i
O=C(NCC1CCCN(C(=O)Cc2ccccc2Cl)C1)c1ccc(F)cc1 (configuration not stated) | i | -8 | i | i | i
O=c1c(Cl)c(Cl)cnn1Cc1nnc(-c2ccccc2Br)o1 | 27* | -14 | i | i | i
CC1CCCCN1C(=O)CCC(=O)Nc1nnc(C2CCCCC2)s1 (configuration not stated) | i | -6 | i | i | -6.9*
CCOC(=O)C1CCCN(Cc2ccc(O)c(OC)c2)C1 (configuration not stated) | i | -10 | i | i | i
Cc1cccc(OCc2n[nH]c(=S)n2C2CCCCC2)c1 | 8* | -2 | i | i | i
Cc1ccc(NS(=O)(=O)c2cc(C(=O)Nc3cccc([N+](=O)[O-])c3)ccc2C)cc1 | i | -3 | i | i | -6.8*
COc1ccc(C(CNC(=O)CCC(=O)c2ccc(C)s2)N2CCOCC2)cc1 (configuration not stated) | nt | nt | i | nt | nt
CCOc1ccc(CN(CCC#N)C(=S)NC(=O)c2ccccc2)cc1 | 11* | -2 | i | i | i
S=C(NCCc1ccccc1)N/N=C/c1c(Cl)cccc1Cl | i | 11* | i | i | i
CCC(C)n1cnc2c(c1=O)c1nc3ccccc3nc1n2Cc1ccc2c(c1)OCO2 (configuration not stated) | i | -9 | nt | 7* | -7.2*
COc1ccc(N2CCN(C(CNS(=O)(=O)c3cc(F)ccc3F)c3cccnc3)CC2)cc1 (configuration not stated) | i | -6 | i | i | i
CCCN(CCC)Cc1c(C(=O)N/N=C/C(C)=C\c2ccco2)nnn1-c1nonc1N | 16* | -14 | i | i | i
Cc1ccc(-n2[nH]c(C)c(/C=N/Nc3ccc([N+](=O)[O-])cc3[N+](=O)[O-])c2=O)cc1 | i | -9 | i | 7* | i
CCCCc1n[nH]c(=S)n1Cc1ccc(C)cc1 | i | -5 | i | i | -17*
Cc1ccc(-c2nn(-c3ccccc3)cc2C=C2C(=O)CC(C)(C)CC2=O)cc1 | i | -9 | i | i | i
Fc1ccc(CNC(=S)Nc2ccc(Cl)cc2)cc1 | i | -6 | i | i | i
Cc1n[nH]c(=O)c2c(NC(=O)COC(=O)Cc3ccc(Cl)cc3Cl)oc(C)c12 | i | -6 | i | i | i
COc1cc(C(=S)N2CCN(c3cccc(Cl)c3)CC2)ccc1O | i | 5.8* | i | i | i
CCOc1ccc(Br)cc1S(=O)(=O)Nc1ccc(C(=O)Nc2ccc(C)cc2)cc1 | i | -4 | i | i | -7.1*
SMILES | KCNQ1 pot | hERG rescue | KCNK3 inh | KCNQ1 block | KCNK9 inh
S=c1nc(-c2ccccc2)[nH]n1-c1ccccc1 | 74* | 15* | i | i | i
CC(=O)Nc1ccc(NC(=O)CCCn2cnc3ccccc3c2=O)cc1 | i | -6 | i | i | i
O=c1[nH]c(CN2CCN(c3ncccn3)CC2)nc2c(Br)cc(Br)cc12 | i | -16 | i | i | -7.5*
CC(C)NC(=O)CN1CCN(C(=O)CCl)CC1 | i | -3 | i | i | i
Cc1noc(C)c1C(=O)Nc1ccc(C#N)cc1 | i | 0 | i | i | i
O=C(Cc1ccc(Cl)cc1)Nc1ccccc1C(=O)N1CCCC1 | i | -5 | i | i | i
CC(C)c1nc(SCC(=O)Nc2ccc([N+](=O)[O-])cc2Br)n[nH]1 | i | 8.6* | i | i | i
CC1CCN(C(=O)CSc2nnc3ccc(-c4cccnc4)nn23)CC1 | i | -12 | i | i | i
COc1cc2c(cc1OC)C(c1ccccc1)N(S(C)(=O)=O)CC2 (configuration not stated) | i | -6 | i | i | i
NS(=O)(=O)c1ccc(NC(=O)COc2ccc(Cl)cc2)cc1 | i | -6 | i | i | i
CC(=O)Nc1cccc(-c2nnc3c4ccccc4c(C)nn23)c1 | i | 52* | nt | i | i
CSc1ccc(C=NNc2ccc(S(=O)(=O)Nc3ccccc3C(=O)O)cc2[N+](=O)[O-])cc1 | nt | nt | i | nt | nt
COc1ccc2c(c1)CCc1cnc(N)nc1-2 | i | -19 | i | i | i
Cc1cccc(NC(=S)NNC(=O)c2cccc([N+](=O)[O-])c2)c1 | i | -18 | i | 7* | i
Cc1cc(S(=O)(=O)N2CCOCC2)ccc1OCC(=O)Nc1ccc(F)cc1 | i | -6 | i | i | i
COc1ccc(C(C[N+](=O)[O-])c2c(-c3ccccc3)cc3ccccn23)cc1 (configuration not stated) | i | -11 | i | 8* | i
Fc1ccc(-c2csc3ncnc(N4CCc5ccccc5C4)c23)cc1 | i | -13 | i | 6* | -7.1*
O=S(=O)(c1ccc(Cl)cc1)N1CCN(CCc2ccccc2)CC1 | i | -8 | i | i | i
O=C(c1cc2nc(-c3ccc(Cl)cc3)cc(C(F)(F)F)n2n1)N1CCOCC1 | i | 46* | i | i | i
Cc1ccc(C(=O)O/N=C(\N)c2ccc(Br)cc2)cc1C | i | 6.4* | i | i | i
O=C(NCCCN1CCCC1=O)Nc1ccc(F)c(Cl)c1 | i | -11 | i | 6* | i
Cc1cc(NC(=S)N(Cc2ccc(Br)cc2)Cc2ccc(C(=O)O)cc2)ccc1Cl | i | -22 | i | i | -6.8*
CCCOc1ccc(C(=O)NNC(=S)NC(=O)c2cccs2)cc1 | 38* | 8.8* | i | i | i
O=C(NC(=Nc1nc2ccccc2o1)NC(=O)c1ccccc1)c1ccccc1 | i | -9 | i | i | i
CCOc1ccc(OCCC(=O)N(CC)CC(=O)Nc2c(F)cccc2F)cc1 | nt | nt | i | nt | nt
COC(=O)c1ccccc1NC(=O)CC(=O)Nc1ccccc1C(=O)OC | i | -6 | i | i | i
COCCN(CC(=O)Nc1cccc(C)c1C)C(=O)C1CCN(S(=O)(=O)c2ccccc2)CC1 | nt | nt | i | nt | nt
